Results from ChEMBL document CHEMBL5705885, “CYT387, a selective JAK1/JAK2 inhibitor: in vitro assessment of kinase selectivity and preclinical studies using cell lines and primary cells from polycythemia vera patients” (Leukemia, 2009).

Tests used:
[1] = Inhibition of CDK2/cyclin A (unknown origin); set-up: species or system Homo sapiens
[2] = target: Aurora kinase C (Homo sapiens, UniProt Q9UQB9); assay: Inhibition of AURKC (unknown origin)
[3] = target: Cyclin-dependent kinase 1/cyclin B1 (Homo sapiens, UniProt P06493); assay: Inhibition of CDK1/cyclin B (unknown origin); type: protein-complex assay
[4] = target: Cyclin-dependent kinase 5/CDK5 activator 1 (Homo sapiens, UniProt Q00535); assay: Inhibition of CDK5/p35 (unknown origin); type: protein-complex assay
[5] = target: G protein-coupled receptor kinase 4 (Homo sapiens, UniProt P32298); assay: Inhibition of GRK4 (unknown origin)
[6] = target: Mitogen-activated protein kinase kinase kinase 8 (Homo sapiens, UniProt P41279); assay: Inhibition of MAP3K8 (unknown origin)
[7] = target: Serine/threonine-protein kinase 26 (Homo sapiens, UniProt Q9P289); assay: Inhibition of MST4 (unknown origin)
[8] = target: Serine/threonine-protein kinase Nek9 (Homo sapiens, UniProt Q8TD19); assay: Inhibition of NEK9 (unknown origin)
[9] = target: Protein kinase C gamma type (Homo sapiens, UniProt P05129); assay: Inhibition of PRKCG (unknown origin)
[10] = target: T1, Proto-oncogene tyrosine-protein kinase ROS (Homo sapiens, UniProt P08922); assay: Inhibition of ROS1 (unknown origin)
[11] = target: Ribosomal protein S6 kinase beta-1 (Homo sapiens, UniProt P23443); assay: Inhibition of RPS6KB1 (unknown origin)
[12] = target: Calcium/calmodulin-dependent protein kinase type IV (Homo sapiens, UniProt Q16566); assay: Inhibition of CAMK4 (unknown origin)
[13] = target: Dual specificity protein kinase CLK2 (Homo sapiens, UniProt P49760); assay: Inhibition of CLK2 (unknown origin)
[14] = target: Casein kinase I isoform gamma-2 (Homo sapiens, UniProt P78368); assay: Inhibition of CSNK1G2 (unknown origin)
[15] = target: Dual specificity tyrosine-phosphorylation-regulated kinase 1A (Homo sapiens, UniProt Q13627); assay: Inhibition of DYRK1A (unknown origin)
[16] = target: Ephrin type-A receptor 1 (Homo sapiens, UniProt P21709); assay: Inhibition of EPHA1 (unknown origin)
[17] = target: Ephrin type-A receptor 2 (Homo sapiens, UniProt P29317); assay: Inhibition of EPHA2 (unknown origin)
[18] = target: Rhodopsin kinase GRK7 (Homo sapiens, UniProt Q8WTQ7); assay: Inhibition of GRK7 (unknown origin)
[19] = target: Tyrosine-protein kinase ITK/TSK (Homo sapiens, UniProt Q08881); assay: Inhibition of ITK (unknown origin)
[20] = target: Leukocyte tyrosine kinase receptor (Homo sapiens, UniProt P29376); assay: Inhibition of LTK (unknown origin)
[21] = target: Mitogen-activated protein kinase 11 (Homo sapiens, UniProt Q15759); assay: Inhibition of MAPK11 (unknown origin)
[22] = target: Mitogen-activated protein kinase 12 (Homo sapiens, UniProt P53778); assay: Inhibition of MAPK12 (unknown origin)
[23] = target: MAP kinase-activated protein kinase 2 (Homo sapiens, UniProt P49137); assay: Inhibition of MAPKAPK2 (unknown origin)
[24] = target: Platelet-derived growth factor receptor beta (Homo sapiens, UniProt P09619); assay: Inhibition of PDGFRB (unknown origin)
[25] = target: Phosphorylase b kinase gamma catalytic chain, liver/testis isoform (Homo sapiens, UniProt P15735); assay: Inhibition of PHKG2 (unknown origin)
[26] = target: Tyrosine-protein kinase Srms (Homo sapiens, UniProt Q9H3Y6); assay: Inhibition of SRMS (unknown origin)
[27] = target: Testis-specific serine/threonine-protein kinase 2 (Homo sapiens, UniProt Q96PF2); assay: Inhibition of STK22B (unknown origin)
[28] = target: Serine/threonine-protein kinase 25 (Homo sapiens, UniProt O00506); assay: Inhibition of STK25 (unknown origin)
[29] = tested on: BaF3; assay: Antiproliferative activity against mouse BaF3 cells harboring TEL-JAK3 measured after 72 hrs by Alamar blue staining based analysis; type: functional, cell-based; conditions: BaF3, 72 h
Procedure, shortened: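 Murine Ba/F3 cells carrying TEL/JAK2 or TEL/JAK3 fusions, grown in DMEM with 10% fetal calf serum. Compound stocks in DMSO were diluted in culture medium. Proliferation was read by Alamar Blue after 72 h incubation at 37 °C under 5% CO2.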

[30] = tested on: MV4-11; assay: Antiproliferative activity against human MV4-11 cells measured after 72 hrs by Alamar blue staining based analysis; type: functional, cell-based; conditions: MV4-11, 72 h
Procedure, shortened: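 Cells were exposed for 72 h at 37 °C under 5% CO2 to compound made up as DMSO stock and diluted in culture medium. Proliferation was then read by Alamar Blue.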

[31] = target: Signal transducer and activator of transcription 3 (Homo sapiens) (UniProt P40763); assay: Inhibition of STAT3 phosphorylation in human HEL cells by Western blot analysis; type: cell-based; conditions: dose 0.1-5 µM
[32] = species: Homo sapiens; conditions: dose 100.0 nM
[33] = target: Tyrosine-protein kinase JAK2 (Homo sapiens) (UniProt O60674); conditions: dose 100.0 nM
[34] = target: Serine/threonine-protein kinase D3 (Homo sapiens) (UniProt O94806); conditions: dose 100.0 nM
[35] = target: Serine/threonine-protein kinase TBK1 (Homo sapiens) (UniProt Q9UHD2); conditions: dose 100.0 nM
[36] = target: Aurora kinase B (Homo sapiens, UniProt Q96GD4); conditions: dose 100.0 nM
[37] = target: Aurora kinase C (Homo sapiens) (UniProt Q9UQB9); conditions: dose 100.0 nM
[38] = target: Homeodomain-interacting protein kinase 4 (Homo sapiens) (UniProt Q8NE63); conditions: dose 100.0 nM
[39] = target: Inhibitor of nuclear factor kappa-B kinase subunit beta (Homo sapiens) (UniProt O14920); conditions: dose 100.0 nM
[40] = target: Mitogen-activated protein kinase 10 (Homo sapiens) (UniProt P53779); conditions: dose 100.0 nM
[41] = target: Macrophage-stimulating protein receptor (Homo sapiens, UniProt Q04912); conditions: dose 100.0 nM
[42] = target: Muscle, skeletal receptor tyrosine-protein kinase (Homo sapiens) (UniProt O15146); conditions: dose 100.0 nM
[43] = target: Myosin light chain kinase 2, skeletal/cardiac muscle (Homo sapiens, UniProt Q9H1R3); conditions: dose 100.0 nM
[44] = target: Serine/threonine-protein kinase PAK 4 (Homo sapiens, UniProt O96013); conditions: dose 100.0 nM
[45] = target: T1, Proto-oncogene tyrosine-protein kinase ROS; conditions: dose 100.0 nM
[46] = target: Serine/threonine-protein kinase Sgk1 (Homo sapiens) (UniProt O00141); conditions: dose 100.0 nM

T1 sequence (P08922 whole entry): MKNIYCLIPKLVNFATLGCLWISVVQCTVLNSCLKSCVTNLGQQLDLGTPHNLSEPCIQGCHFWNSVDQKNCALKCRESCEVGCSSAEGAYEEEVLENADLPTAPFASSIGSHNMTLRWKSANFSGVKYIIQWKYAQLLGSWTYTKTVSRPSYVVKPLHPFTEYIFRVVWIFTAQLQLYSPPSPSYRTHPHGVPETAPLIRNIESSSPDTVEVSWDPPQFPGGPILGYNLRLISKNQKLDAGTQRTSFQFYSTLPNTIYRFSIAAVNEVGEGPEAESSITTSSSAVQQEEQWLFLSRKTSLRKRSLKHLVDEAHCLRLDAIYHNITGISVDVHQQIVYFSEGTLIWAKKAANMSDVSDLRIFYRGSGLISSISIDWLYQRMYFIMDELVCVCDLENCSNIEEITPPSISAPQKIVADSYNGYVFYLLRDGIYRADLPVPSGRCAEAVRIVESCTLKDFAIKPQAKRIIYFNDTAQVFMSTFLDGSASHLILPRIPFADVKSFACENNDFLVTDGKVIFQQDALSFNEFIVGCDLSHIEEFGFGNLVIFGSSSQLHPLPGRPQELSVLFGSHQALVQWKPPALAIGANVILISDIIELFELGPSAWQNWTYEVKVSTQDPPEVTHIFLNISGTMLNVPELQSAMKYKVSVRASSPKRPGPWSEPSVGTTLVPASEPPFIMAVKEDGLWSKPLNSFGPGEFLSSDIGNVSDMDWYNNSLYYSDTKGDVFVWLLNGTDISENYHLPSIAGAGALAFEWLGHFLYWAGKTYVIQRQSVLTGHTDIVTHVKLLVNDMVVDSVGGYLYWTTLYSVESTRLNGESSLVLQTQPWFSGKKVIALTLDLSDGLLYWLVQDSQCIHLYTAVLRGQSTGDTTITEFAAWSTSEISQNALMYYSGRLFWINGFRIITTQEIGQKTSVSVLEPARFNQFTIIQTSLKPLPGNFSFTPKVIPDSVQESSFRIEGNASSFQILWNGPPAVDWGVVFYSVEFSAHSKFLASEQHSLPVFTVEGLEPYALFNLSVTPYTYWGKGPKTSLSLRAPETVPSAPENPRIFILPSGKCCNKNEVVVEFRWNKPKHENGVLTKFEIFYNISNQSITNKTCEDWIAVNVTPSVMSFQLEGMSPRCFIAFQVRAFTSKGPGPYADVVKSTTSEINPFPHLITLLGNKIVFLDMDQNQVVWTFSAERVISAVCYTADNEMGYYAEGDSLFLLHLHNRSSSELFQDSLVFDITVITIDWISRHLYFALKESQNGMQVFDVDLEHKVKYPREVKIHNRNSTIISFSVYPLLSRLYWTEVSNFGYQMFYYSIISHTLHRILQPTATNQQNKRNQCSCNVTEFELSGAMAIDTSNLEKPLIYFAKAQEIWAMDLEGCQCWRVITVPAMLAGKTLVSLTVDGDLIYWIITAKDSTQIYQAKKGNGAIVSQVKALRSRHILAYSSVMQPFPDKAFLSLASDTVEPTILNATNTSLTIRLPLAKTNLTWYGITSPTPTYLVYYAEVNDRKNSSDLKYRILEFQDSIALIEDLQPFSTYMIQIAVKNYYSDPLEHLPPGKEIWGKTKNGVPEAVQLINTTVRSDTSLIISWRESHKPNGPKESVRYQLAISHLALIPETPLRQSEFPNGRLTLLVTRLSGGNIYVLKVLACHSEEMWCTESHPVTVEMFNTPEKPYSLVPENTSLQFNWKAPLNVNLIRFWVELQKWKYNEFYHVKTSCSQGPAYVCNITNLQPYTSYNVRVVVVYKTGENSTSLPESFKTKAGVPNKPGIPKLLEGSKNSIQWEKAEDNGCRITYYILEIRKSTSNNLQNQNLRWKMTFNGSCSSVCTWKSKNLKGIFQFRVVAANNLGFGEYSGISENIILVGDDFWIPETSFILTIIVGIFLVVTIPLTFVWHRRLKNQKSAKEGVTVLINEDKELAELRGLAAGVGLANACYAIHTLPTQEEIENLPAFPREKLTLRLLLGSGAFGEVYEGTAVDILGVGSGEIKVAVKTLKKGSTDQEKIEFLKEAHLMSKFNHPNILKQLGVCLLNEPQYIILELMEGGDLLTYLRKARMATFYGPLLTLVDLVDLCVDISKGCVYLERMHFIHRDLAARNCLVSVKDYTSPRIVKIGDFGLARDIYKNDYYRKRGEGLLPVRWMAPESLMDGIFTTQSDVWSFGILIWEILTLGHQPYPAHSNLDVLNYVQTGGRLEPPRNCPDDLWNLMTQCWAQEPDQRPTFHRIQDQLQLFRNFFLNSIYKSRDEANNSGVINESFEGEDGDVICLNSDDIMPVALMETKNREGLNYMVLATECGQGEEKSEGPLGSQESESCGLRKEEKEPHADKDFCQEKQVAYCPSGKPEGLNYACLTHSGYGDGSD
Rhodopsin kinase GRK7, sequence (Q8WTQ7 whole entry): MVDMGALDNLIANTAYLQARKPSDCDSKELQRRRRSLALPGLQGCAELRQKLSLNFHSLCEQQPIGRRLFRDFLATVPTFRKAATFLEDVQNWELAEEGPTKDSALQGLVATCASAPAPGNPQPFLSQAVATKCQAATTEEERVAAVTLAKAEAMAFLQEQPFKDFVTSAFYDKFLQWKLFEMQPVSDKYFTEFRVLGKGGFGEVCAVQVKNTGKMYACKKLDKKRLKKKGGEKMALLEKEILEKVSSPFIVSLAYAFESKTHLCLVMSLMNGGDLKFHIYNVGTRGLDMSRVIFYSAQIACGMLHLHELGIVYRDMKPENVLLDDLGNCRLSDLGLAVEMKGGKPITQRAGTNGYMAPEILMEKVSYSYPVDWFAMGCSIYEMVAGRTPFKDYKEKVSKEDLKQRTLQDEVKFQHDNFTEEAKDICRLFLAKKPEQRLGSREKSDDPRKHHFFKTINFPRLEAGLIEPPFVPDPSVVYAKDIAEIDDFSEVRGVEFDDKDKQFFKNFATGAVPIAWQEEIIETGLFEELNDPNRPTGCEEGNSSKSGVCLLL
Mitogen-activated protein kinase kinase kinase 8, sequence (P41279 whole entry): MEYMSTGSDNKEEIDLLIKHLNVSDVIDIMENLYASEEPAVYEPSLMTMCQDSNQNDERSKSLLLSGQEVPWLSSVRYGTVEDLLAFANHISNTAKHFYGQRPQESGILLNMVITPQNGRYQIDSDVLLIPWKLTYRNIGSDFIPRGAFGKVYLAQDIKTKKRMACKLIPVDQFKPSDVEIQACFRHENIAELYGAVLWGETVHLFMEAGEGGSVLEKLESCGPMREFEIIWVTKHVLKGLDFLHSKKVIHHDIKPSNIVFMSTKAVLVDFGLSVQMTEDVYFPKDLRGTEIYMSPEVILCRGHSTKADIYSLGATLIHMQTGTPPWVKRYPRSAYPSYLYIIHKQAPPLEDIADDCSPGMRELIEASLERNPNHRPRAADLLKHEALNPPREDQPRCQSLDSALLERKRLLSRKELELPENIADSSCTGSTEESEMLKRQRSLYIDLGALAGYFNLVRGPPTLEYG
Leukocyte tyrosine kinase receptor, sequence (P29376 whole entry): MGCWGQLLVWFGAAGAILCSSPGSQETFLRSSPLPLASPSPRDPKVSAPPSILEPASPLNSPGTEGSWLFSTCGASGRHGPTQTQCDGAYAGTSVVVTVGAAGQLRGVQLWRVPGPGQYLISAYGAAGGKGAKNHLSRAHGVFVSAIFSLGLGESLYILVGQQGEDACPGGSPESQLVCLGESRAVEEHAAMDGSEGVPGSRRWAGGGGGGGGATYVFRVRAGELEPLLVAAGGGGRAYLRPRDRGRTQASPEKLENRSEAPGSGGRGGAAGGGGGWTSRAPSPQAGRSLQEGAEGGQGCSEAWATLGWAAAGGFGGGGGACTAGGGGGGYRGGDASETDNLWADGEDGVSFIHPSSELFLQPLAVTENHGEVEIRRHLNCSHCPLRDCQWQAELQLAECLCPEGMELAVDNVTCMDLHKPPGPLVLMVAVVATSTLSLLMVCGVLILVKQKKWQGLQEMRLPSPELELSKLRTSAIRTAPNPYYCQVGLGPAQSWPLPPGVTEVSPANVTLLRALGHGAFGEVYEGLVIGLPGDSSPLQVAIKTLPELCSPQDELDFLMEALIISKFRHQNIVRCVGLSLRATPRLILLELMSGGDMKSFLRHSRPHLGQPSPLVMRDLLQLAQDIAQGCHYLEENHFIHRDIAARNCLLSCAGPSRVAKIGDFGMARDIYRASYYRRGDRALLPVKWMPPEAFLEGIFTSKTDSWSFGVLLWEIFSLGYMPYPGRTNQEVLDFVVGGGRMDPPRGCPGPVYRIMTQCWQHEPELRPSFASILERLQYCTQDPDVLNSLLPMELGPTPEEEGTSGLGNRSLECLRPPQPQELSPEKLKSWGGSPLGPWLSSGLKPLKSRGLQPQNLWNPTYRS
Inhibitor of nuclear factor kappa-B kinase subunit beta (Homo sapiens), sequence (O14920 whole entry): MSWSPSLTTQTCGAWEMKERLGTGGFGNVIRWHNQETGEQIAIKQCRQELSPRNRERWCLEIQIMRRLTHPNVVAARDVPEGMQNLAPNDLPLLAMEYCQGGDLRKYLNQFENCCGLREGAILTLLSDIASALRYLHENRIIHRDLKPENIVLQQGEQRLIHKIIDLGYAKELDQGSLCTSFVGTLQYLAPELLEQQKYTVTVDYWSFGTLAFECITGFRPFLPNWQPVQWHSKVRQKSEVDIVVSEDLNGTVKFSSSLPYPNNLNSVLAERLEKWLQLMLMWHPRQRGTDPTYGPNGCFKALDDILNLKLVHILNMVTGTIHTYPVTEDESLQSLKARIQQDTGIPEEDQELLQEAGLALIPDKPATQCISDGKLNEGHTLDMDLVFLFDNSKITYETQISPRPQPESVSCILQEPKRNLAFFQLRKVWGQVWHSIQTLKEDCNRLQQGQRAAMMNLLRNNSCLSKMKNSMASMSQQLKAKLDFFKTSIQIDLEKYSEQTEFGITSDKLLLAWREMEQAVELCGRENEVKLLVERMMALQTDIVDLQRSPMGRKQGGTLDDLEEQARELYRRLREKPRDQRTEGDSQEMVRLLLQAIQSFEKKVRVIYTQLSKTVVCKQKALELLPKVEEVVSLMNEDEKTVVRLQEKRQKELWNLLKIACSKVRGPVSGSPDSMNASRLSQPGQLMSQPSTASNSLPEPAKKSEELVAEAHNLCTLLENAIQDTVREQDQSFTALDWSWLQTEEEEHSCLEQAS

- IC50 [1]: < 100 nM
- IC50 [2]: < 1000 nM
- IC50 [3]: < 1000 nM
- IC50 [4]: < 1000 nM
- IC50 [5]: < 1000 nM
- IC50 [6]: < 1000 nM
- IC50 [7]: < 1000 nM
- IC50 [9]: < 1000 nM
- IC50 [10]: < 1000 nM
- IC50 [11]: < 1000 nM
- IC50 [12]: > 1000 nM
- IC50 [13]: > 1000 nM
- IC50 [14]: > 1000 nM
- IC50 [15]: > 1000 nM
- IC50 [16]: > 1000 nM
- IC50 [17]: > 1000 nM
- IC50 [18]: > 1000 nM
- IC50 [19]: > 1000 nM
- IC50 [20]: > 1000 nM
- IC50 [21]: > 1000 nM
- IC50 [22]: > 1000 nM
- IC50 [23]: > 1000 nM
- IC50 [24]: > 1000 nM
- IC50 [25]: > 1000 nM
- IC50 [26]: > 1000 nM
- IC50 [27]: > 1000 nM
- IC50 [28]: > 1000 nM
- IC50 [29]: 2350 nM
- IC50 [30]: 3000 nM
- inhibition [31]: Dose-Dependent Effect
- inhibition [32]: > 50%
- inhibition [33]: > 50%
- inhibition [34]: > 50%
- inhibition [35]: > 50%
- inhibition [36]: < 50%
- inhibition [37]: < 50%
- inhibition [38]: < 50%
- inhibition [39]: < 50%
- inhibition [40]: < 50%
- inhibition [41]: < 50%
- inhibition [42]: < 50%
- inhibition [43]: < 50%
- inhibition [44]: < 50%
- inhibition [45]: < 50%
- inhibition [46]: < 50%
SMILES: N#CCNC(=O)c1ccc(-c2ccnc(Nc3ccc(N4CCOCC4)cc3)n2)cc1 [MOMELOTINIB]
- IC50 [8]: < 1000 nM
